The source of these data is ChEMBL document CHEMBL4414600, “Discovery of a Furanopyrimidine-Based Epidermal Growth Factor Receptor Inhibitor (DBPR112) as a Clinical Candidate for the Treatment of Non-Small Cell Lung Cancer” (J Med Chem, 2019).

SMILES strings stand for the structures.

For one assay, the system named is HCC827. As to the kind of experiment: Cytotoxicity in human HCC827 cells assessed as reduction in cell viability incubated for 96 hrs by MTS method. In kind it is functional.
Assay [1] is described as follows: Inhibition of GST-tagged human EGFR D770GY mutant using poly(Glu, Tyr) 4:1 substrate incubated for 120 mins by kinase-Glo plus luminescent kinase assay. A general note: Kinase-Glo measures the ATP left after a reaction by luminescence.
The target in assay [2] is Tyrosine-protein kinase BTK (Homo sapiens) (UniProt Q06187). The experiment in a line: Binding affinity to wild-type human full length BTK (M1 to S659 residues) expressed in mammalian expression system assessed as residual binding level at 10000 nM by Kinomescan method relative to control. The procedure, abridged:
(§1)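 KINOMEScan competition binding panel run at 10,000 nM compound, with results expressed as percent of control binding. S(10) is the fraction of non-mutant kinases below 10% of control, out of 395 tested.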

Assay [3] deals with T1, Cytoplasmic tyrosine-protein kinase BMX (Homo sapiens) (UniProt P51813).
T1 sequence (whole entry): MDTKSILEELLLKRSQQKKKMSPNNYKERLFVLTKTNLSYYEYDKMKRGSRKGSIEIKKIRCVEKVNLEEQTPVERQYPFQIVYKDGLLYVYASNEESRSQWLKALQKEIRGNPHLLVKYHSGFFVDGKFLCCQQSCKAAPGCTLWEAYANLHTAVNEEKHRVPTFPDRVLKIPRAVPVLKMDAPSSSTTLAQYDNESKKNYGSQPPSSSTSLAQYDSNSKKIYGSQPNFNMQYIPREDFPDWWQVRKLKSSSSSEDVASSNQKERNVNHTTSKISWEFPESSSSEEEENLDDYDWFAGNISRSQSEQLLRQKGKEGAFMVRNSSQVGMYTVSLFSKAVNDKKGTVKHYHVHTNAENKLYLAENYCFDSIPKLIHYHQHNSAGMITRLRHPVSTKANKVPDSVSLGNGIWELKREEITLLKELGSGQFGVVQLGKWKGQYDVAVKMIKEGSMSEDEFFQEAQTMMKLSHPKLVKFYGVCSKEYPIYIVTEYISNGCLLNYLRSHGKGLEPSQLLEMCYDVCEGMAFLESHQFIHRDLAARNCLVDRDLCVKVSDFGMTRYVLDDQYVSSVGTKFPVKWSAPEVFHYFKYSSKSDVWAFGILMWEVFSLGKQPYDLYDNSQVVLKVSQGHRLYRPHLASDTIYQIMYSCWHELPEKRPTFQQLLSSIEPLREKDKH
As to the kind of experiment: Binding affinity to wild-type human full length BMX (M1 to H675 residues) expressed in bacterial expression system assessed as residual binding level at 10000 nM by Kinomescan method relative to control. The procedure, abridged:
as §1

Assay [4] addresses T2, Tyrosine-protein kinase JAK3 (Homo sapiens) (UniProt P52333).
T2 sequence (whole entry): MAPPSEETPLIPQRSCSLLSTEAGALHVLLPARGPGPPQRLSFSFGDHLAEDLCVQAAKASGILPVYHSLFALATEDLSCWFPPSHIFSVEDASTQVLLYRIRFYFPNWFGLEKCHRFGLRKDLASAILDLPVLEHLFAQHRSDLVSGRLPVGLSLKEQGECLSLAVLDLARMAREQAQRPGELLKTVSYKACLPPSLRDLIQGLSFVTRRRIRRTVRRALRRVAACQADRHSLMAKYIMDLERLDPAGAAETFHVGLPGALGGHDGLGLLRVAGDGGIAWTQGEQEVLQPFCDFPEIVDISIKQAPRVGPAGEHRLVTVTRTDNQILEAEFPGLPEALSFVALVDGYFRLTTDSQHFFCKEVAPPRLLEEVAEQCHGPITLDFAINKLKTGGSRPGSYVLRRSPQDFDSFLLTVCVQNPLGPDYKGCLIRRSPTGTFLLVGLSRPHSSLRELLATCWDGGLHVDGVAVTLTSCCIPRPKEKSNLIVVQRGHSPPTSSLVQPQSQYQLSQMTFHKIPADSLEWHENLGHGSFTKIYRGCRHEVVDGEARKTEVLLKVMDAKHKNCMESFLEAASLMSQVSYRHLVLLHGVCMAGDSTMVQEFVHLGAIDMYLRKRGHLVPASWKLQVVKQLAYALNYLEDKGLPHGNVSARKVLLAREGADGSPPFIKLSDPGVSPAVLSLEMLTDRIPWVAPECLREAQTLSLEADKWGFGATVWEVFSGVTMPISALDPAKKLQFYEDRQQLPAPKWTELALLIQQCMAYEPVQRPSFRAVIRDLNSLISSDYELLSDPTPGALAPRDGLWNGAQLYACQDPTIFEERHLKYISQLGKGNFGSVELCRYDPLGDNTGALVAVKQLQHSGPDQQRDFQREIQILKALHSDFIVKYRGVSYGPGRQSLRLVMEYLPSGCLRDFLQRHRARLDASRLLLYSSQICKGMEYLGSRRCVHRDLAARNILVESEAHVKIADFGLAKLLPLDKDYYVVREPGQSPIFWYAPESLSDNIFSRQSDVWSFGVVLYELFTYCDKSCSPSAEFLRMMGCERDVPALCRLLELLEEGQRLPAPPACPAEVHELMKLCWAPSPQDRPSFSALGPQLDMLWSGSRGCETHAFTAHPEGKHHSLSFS
As to the kind of experiment: Binding affinity to wild-type human partial length JAK3 JH1 catalytic domain (I781 to S1124 residues) expressed in mammalian expression system assessed as residual binding level at 10000 nM by Kinomescan method relative to control. The procedure, abridged: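 KINOMEscan competition-binding profiling at a single concentration of 10,000 nM across a panel that included 395 non-mutant kinases. Binding is read out as percent of control. Kinases with less than 10% of control were counted as hits for the S(10) selectivity score, which is the number of non-mutant hits divided by the number of non-mutant kinases tested.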

Assay [5] has as its target Serine/threonine-protein kinase 10 (Homo sapiens) (UniProt O94804). As to the kind of experiment: Binding affinity to wild-type human partial length LOK (E16 to V314 residues) expressed in bacterial expression system assessed as residual binding level at 10000 nM by Kinomescan method relative to control. In outline: as §1

Tyrosine-protein kinase BTK (Homo sapiens), sequence (Q06187 whole entry, the tested form may be a part): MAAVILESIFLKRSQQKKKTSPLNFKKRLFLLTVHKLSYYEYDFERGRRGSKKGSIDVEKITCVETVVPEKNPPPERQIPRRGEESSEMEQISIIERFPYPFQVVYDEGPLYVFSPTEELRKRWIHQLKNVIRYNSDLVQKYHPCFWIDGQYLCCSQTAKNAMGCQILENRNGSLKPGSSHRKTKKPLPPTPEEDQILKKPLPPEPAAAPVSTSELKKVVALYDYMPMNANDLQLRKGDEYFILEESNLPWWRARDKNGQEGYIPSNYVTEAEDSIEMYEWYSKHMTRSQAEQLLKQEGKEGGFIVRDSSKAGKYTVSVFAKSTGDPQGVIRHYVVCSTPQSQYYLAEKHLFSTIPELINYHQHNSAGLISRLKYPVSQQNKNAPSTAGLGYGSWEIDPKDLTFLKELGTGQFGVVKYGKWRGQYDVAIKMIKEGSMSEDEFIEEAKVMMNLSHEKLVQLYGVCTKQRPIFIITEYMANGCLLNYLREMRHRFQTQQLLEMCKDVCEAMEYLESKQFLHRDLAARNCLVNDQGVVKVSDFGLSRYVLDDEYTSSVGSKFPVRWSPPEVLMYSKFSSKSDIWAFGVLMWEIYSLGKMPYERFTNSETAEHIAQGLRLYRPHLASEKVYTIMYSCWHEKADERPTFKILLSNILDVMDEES
Serine/threonine-protein kinase 10 (Homo sapiens), sequence (O94804 whole entry, looked up, the tested form may be a part): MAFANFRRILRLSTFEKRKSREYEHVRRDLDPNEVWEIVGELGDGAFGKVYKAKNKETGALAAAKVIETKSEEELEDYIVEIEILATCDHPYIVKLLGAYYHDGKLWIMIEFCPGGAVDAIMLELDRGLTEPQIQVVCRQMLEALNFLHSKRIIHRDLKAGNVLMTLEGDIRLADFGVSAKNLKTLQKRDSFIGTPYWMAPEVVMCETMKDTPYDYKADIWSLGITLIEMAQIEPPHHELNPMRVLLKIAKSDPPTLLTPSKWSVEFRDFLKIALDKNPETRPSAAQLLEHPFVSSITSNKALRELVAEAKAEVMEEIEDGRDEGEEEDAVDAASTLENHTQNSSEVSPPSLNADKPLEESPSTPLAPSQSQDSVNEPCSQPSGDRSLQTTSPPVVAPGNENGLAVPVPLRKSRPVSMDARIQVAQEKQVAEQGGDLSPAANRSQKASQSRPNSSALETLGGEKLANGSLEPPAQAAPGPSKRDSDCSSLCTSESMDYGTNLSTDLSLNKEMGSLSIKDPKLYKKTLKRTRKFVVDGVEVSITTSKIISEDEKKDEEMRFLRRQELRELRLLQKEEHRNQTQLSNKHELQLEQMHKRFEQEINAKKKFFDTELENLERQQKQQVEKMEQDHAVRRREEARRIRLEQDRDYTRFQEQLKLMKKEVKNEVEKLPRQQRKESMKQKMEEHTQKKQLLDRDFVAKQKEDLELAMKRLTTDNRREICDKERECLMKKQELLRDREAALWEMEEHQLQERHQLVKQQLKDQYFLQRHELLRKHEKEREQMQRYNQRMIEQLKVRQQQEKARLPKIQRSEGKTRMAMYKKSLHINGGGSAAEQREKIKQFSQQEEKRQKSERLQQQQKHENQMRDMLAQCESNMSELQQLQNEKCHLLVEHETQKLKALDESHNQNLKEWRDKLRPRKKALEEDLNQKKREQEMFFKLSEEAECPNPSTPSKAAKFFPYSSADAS

The term CC50 denotes the concentration that lowers cell viability or growth by half. For orientation: IC50 means the concentration that inhibits the measured activity by half. For `CN(C)C/C=C/C(=O)Nc1cccc(-c2c(-c3ccccc3)oc3ncnc(N[C@H](CO)c4ccccc4)c23)c1`, the CC50 in the assay with HCC827 was determined as 25 nM. Also, the IC50 in assay [1] is 0.033 nM. Moreover, the Activity is 3% in assay [2], 4.8% in assay [3], 0% in assay [4] and < 10% in assay [5].
